A selection: hits, their analogues and other compounds. The true share with any hit is near 2.3%.
TRPC4 agonist – activators of mouse TRPC4 channel; Q9QUQ5; HEK293 TRPC4beta/mu-opioid, Fluo4 calcium fluorescence; hits give high values; B-score at 10 µM; 0.49% of 310,000 active; AID 2237;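 active means B-score above 5 SD of library B-scores, and initial fluorescence ratio not above library mean plus 5 SD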;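 further: positive B-score marks a calcium rise read as TRPC4 activation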
Target sequence (Q9QUQ5 whole entry, looked up): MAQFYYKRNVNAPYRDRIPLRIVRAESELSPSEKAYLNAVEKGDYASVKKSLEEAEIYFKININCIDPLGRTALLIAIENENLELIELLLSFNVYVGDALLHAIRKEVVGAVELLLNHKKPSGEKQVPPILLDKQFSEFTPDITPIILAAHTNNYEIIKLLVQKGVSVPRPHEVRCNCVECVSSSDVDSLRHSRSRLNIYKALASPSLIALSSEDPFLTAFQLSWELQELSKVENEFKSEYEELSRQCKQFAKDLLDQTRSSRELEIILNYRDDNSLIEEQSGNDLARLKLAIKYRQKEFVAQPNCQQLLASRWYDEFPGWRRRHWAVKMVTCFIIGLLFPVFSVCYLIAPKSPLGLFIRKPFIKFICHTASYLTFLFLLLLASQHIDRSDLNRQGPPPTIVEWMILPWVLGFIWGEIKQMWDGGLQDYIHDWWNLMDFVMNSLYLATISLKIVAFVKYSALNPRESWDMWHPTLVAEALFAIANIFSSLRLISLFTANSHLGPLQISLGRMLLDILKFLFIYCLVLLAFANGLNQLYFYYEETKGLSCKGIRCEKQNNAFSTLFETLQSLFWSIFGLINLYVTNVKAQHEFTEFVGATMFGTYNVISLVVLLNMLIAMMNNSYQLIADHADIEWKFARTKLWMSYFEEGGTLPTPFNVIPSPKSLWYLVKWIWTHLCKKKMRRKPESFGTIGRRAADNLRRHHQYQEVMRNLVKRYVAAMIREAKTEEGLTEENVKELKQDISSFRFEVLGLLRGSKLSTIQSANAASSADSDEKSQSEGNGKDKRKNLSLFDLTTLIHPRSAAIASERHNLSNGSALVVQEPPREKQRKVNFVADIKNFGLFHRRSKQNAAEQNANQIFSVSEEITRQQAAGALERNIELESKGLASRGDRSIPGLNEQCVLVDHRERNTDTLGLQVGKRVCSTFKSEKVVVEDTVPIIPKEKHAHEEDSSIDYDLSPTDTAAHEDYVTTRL
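Technique: kinetic Fluo4 calcium fluorescence; Test system: TRPC4beta and mu-opioid receptor HEK293 stable cells; Measure: B-scored integrated calcium fluorescence ratio; Benchmarks: low control buffer alone, high control maximal DAMGO; Schedule: 45 min room-temperature Fluo4 loading, 110 s read.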
TRPC4 PAM – allosteric potentiators of mouse TRPC4 channel; Q9QUQ5; HEK293 TRPC4beta/mu-opioid, DAMGO EC20, Fluo-4 Ca2+ flux; hits give high values; B-score at 10 µM; 0.42% of 310,000 active;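 active means B-score of calcium response area above 5 SD of library B-scores, with initial fluorescence ratio within 5 SD of library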;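 further: B-score of integrated fluorescence ratio over time as area under calcium response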
TRPC4 inh – blocks the mouse TRPC4 cation channel; Q9QUQ5; HEK293 TRPC4beta/mu-opioid, DAMGO-evoked Fluo4 calcium flux; hits give low values; B-score at 10 µM; 0.39% of 300,000 active; AID 2247;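 active means B-score over 3 SD under the library average, no early fluorescence shift, positive overall ratio signal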
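test system = HEK293 cells with stable TRPC4beta plus mu-opioid receptor expression | detection = Fluo4 Ca2+ flux fluorescence | read-out = integrated fluorescence ratio relative to baseline, converted to per-well B score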
TRPC6 act – activates the mouse TRPC6 cation channel | HEK293-TRPC6 membrane potential dye fluorescence; hits give high values | B-score at 10 µM | 0.13% of 310,000 active;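 active means B-score of the integrated fluorescence ratio above library mean plus 3 SD, and starting fluorescence ratio within library mean plus 5 SD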;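 further: higher score means more depolarization so channel activation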
TRPC6 inhibitor – blocks the mouse TRPC6 cation channel; Q61143; HEK293-TRPC6, membrane potential dye, ACh-evoked depolarization; hits give low values; B-score at 10 µM; 1.1% of 310,000 active;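 active means B-score under library mean minus 3 SD, initial fluorescence not abnormally high, positive integrated signal ratio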;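 further: B-score derived from integrated fluorescence ratio over the kinetic read; more negative B-score means stronger inhibition of depolarization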
Active calls of the source: *; i = inactive; . = no result shown.

SMILES	TRPC4 agonist	TRPC4 PAM	TRPC4 inh	TRPC6 act	TRPC6 inhibitor
CCOC(=O)c1cnc2ccc(Br)cc2c1NCCO	i	i	i	i	i
CN(CCC#N)C(=O)c1cc2c(Cl)nc3ccccc3c2s1	i	i	i	i	i
CCOC(=O)C1(CCCc2ccccc2)CCN(Cc2cn(CC)nc2C)CC1	124*	i	i	i	i
Cc1cccc(OCCC(=O)NCC(c2ccccc2)N(C)C)c1 (centres undefined)	103*	i	i	i	i
C[C@H](C(=O)O)c1n[nH]c(=O)c2ccccc12	i	i	i	i	i
CCCC(=O)N1CCN(Cc2ccc3c(c2)OCO3)CC1	i	i	i	i	i
CCCCN(CC)CCNc1c(N2CCN(C(=O)OCC)CC2)c(=O)c1=O	124*	i	.	i	i
NC(=O)c1nsc(C(=O)N(Cc2ccco2)C(C(=O)NCC2CCCO2)c2ccc(F)cc2)c1N (centres undefined)	i	i	-6*	i	i
Oc1cccc(Nc2nc(NCC3CCCO3)c3ccccc3n2)c1 (centres undefined)	i	i	i	i	i
C=CCSc1nnc2n(-c3ccccc3OC)c(=O)c3c4c(sc3n12)CCC4	i	i	-6*	i	i
Cc1ccc2[nH]c(C)c(CCN(Cc3cccnc3)C(=S)NC(C)(C)C)c2c1	i	16*	i	i	i
NC(=O)CNC(=O)[C@@H]1CC2(CC(c3ccc(Cl)cc3)=NO2)CN1C(=O)c1ccc(Br)cc1 (some centres undefined)	i	i	i	i	i
CC(Nc1ccc(Cl)cc1)c1cc(Cl)ccc1O (centres undefined)	i	i	i	i	i
CCCN1CCN(C(=S)NCc2ccc(Cl)cc2)CC1	i	22*	i	i	i
Cc1ccc(C)c2nc(Cl)c(C3NC(=O)c4ccccc4N3)cc12 (centres undefined)	i	15*	i	i	i
Cc1ccc2nc3c(cc(C(=O)NCCc4ccccc4)c(=N)n3CCN3CCOCC3)c(=O)n2c1	i	i	i	i	i
CCCCCCCCCCn1c2c(c(=N)c3c1CCC3)CCC2	52*	i	i	i	-5.03*
CC(C)C(=O)N1CCN(c2ccccc2NC(=O)c2ccco2)CC1	i	i	-10*	i	i
CN(C)S(=O)(=O)N1CCN(c2ccc([N+](=O)[O-])c(NC3CC3)c2)CC1	i	10*	i	i	i
COC(=O)c1ccc(/C=N/N2CCN(Cc3ccc(C)cc3C)CC2)cc1	i	16*	i	i	i
COc1ccc(NC(=O)CC2C(=O)N(C)C(=S)N2CCc2ccccc2F)cc1 (centres undefined)	i	i	i	i	i
Cc1ccc(OCCCCN2CCC(C)CC2)c(Br)c1	i	i	i	i	i
CC(Oc1ccc(F)cc1)C(=O)Nc1cc(Cl)ccc1-n1cncn1 (centres undefined)	i	i	i	i	i
O=[N+]([O-])c1cccc(/C=N/Nc2nc(NCc3ccccc3)nc(N3CCOCC3)n2)c1O	53*	i	i	i	i
C=CCn1c(CCNC(=O)c2ccco2)nc2ccccc21	168*	i	i	i	i
SMILES	TRPC4 agonist	TRPC4 PAM	TRPC4 inh	TRPC6 act	TRPC6 inhibitor
CC(C)(C)Cc1nc2ccccc2n1CCc1ccccc1	i	i	-7*	i	i
Cc1ccc2c(c1)N(CC(=O)N1CCN(C3CCCCC3)CC1)C(=O)CO2	i	10*	i	i	i
CC(=O)c1ccc(OCC(O)CN2CCN(S(=O)(=O)c3c(C)cc(C)cc3C)CC2)cc1 (centres undefined)	i	22*	i	i	i
CC(C)COc1ccc(-c2nn(-c3ccccc3)cc2CO)cc1	i	10*	i	i	i
O=C(NNS(=O)(=O)c1ccc(F)cc1)C1CCN(S(=O)(=O)c2ccccc2)CC1	i	i	i	i	i
COc1ccc(C(=O)N2CCN(c3c(C)cccc3C)CC2)cc1OC	i	17*	i	i	i
COc1ccc(OC)c(S(=O)(=O)Nc2ccc3c(c2)N(C(C)=O)CCC3)c1	i	14*	i	i	i
COc1ccc(-c2nc(CS(=O)CC(=O)NC3CCCC3)c(C)o2)cc1 (centres undefined)	i	i	i	i	i
CC1CC(C)CN(CCCNC(=O)C2CCCN(c3ncnc4c3nc3n4CCCCC3)C2)C1 (centres undefined)	i	18*	i	i	i
Cc1c(CCOC(=O)c2ccccc2)sc[n+]1CC(=O)c1ccc(Br)cc1	i	i	i	i	i
Cc1ccc(C)c(OCC(O)CN2CCN(CCN3C(=O)c4cccc5cccc(c45)C3=O)CC2)c1 (centres undefined)	i	i	i	i	-5.11*
O=C(O)C1CC=CCC1C(=O)Nc1ccc2c(c1)CCC2 (centres undefined)	i	i	i	i	i
CCN(CCNC(=O)C1CCCN(c2ncnc3c2nc2n3CCCCC2)C1)Cc1ccccc1 (centres undefined)	i	19*	i	i	i
COc1ccc(NS(=O)(=O)c2csc(C(N)=O)c2)cc1OC	i	16*	i	i	i
COC(=O)CC1COc2ccccc2N1S(=O)(=O)c1ccc(Br)cc1 (centres undefined)	i	i	i	i	i
Cc1csc2c(N3CCN(C(=O)Nc4ccc(OC(F)(F)F)cc4)CC3)ncnc12	98*	i	i	i	i
CC(C)n1c(NCc2ccccc2O)nc2ccccc21	i	i	-6*	i	i
Cc1cccc(NC(=S)NCC(c2cccnc2)N(C)C)c1C (centres undefined)	101*	i	i	i	i
COc1ccc2nc(C)cc(N3CC(C)OC(C)C3)c2c1 (centres undefined)	i	i	i	i	i
CC(CC(=O)Nc1ccccc1C(F)(F)F)c1ccccc1 (centres undefined)	i	i	i	i	i
COc1ccccc1N(CC(=O)NC1CCCCC1)S(C)(=O)=O	i	i	i	i	i
c1ccc(Cn2c3ccccc3c3nnc(SCCN4CCCCC4)nc32)cc1	i	i	i	i	i
CCNS(=O)(=O)c1ccc(Br)c(OC)c1	i	i	-6*	i	i
CCCCCCC(=O)Nc1c2c(nc3ccccc13)N(C)CC2	i	i	i	i	i

Source: PubChem BioAssay (Johns Hopkins Ion Channel Center)
